# Assay results: ChEMBL document CHEMBL5385967, “Nitrogen-containing andrographolide derivatives with multidrug resistance reversal effects in cancer cells” (RSC Med Chem, 2024)
# Tested on: not listed separately
# Assay: Resistance ratio of IC50 for antiproliferative activity against multidrug resistant mouse L5178Y cells transfected with human ABCB1 to IC50 for antiproliferative activity against mouse L5178Y cells
# Format: functional
# Settings: not given
# In short: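 RR = IC50(MDR)/IC50(PAR), IC50s from the 72 h MTT assay: 2-fold dilutions from 100 μM, 6 × 10^3 cells/well, triplicate. Collateral sensitivity taken as RR < 0.5; RR < 1 counted as selectivity toward resistant cells.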
row,Compound,Ratio
1,C=C1CC[C@@H]2[C@](C)(COC(C)=O)[C@H](OC(C)=O)CC[C@@]2(C)[C@@H]1C[C@@H](NNC(=O)c1ccc(C(F)(F)F)cc1)C1=CCOC1=O,1.08
2,C=C1CC[C@@H]2[C@](C)(COC(C)=O)[C@H](OC(C)=O)CC[C@@]2(C)[C@@H]1C[C@H](NNC(=O)c1cccs1)C1=CCOC1=O,0.96
3,C=C1CC[C@@H]2[C@](C)(COC(C)=O)[C@H](OC(C)=O)CC[C@@]2(C)[C@@H]1C[C@H](NNC(=O)c1ccc(C(F)(F)F)cc1)C1=CCOC1=O,1.75
4,C=C1CC[C@@H]2[C@](C)(COC(C)=O)[C@H](OC(C)=O)CC[C@@]2(C)[C@@H]1C[C@H](NNC(=S)N(C)C)C1=CCOC1=O,1.4
5,C=C1CC[C@@H]2[C@](C)(COC(C)=O)[C@H](OC(C)=O)CC[C@@]2(C)[C@@H]1C[C@H](NNC(=S)Nc1ccc([N+](=O)[O-])cc1)C1=CCOC1=O,3.4
6,C=C1CC[C@@H]2[C@](C)(COC(C)=O)[C@H](OC(C)=O)CC[C@@]2(C)[C@@H]1C/C=C1/C(=O)OC[C@H]1OC(C)=O,1.45
7,C=C1CC[C@@H]2[C@](C)(COC(C)=O)[C@H](OC(C)=O)CC[C@@]2(C)[C@@H]1C[C@H](NNC(=S)Nc1ccccc1C)C1=CCOC1=O,1.42

# Biological target: T1, ATP-dependent translocase ABCB1 (Homo sapiens, UniProt P08183)
# Assay: Modulation of human P-gp transfected in mouse L5178Y cells assessed as change in Rhodamine-123 efflux by measuring fluorescence activity ratio at 0.2 uM pretreated for 10 mins followed by Rhodamine-123 challenge for 20 mins by flow cytometry relative to parental mouse L5178Y cells
# Format: cell-based
# Settings: 0.5 h, time 30 min
# In short: (§1)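 PAR and MDR cells at 2 × 10^6 cells/mL in serum-free McCoy's 5A. Compound given 10 min at room temperature, then rhodamine-123 (5.2 μM final) for 20 min at 37 °C. Washed twice, resuspended in PBS, mean FL-1 read by flow cytometry. FAR = (MDR treated/untreated)/(PAR treated/untreated). Verapamil 20 μM positive control, DMSO 2% solvent control.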
# T1 sequence (P08183 whole entry): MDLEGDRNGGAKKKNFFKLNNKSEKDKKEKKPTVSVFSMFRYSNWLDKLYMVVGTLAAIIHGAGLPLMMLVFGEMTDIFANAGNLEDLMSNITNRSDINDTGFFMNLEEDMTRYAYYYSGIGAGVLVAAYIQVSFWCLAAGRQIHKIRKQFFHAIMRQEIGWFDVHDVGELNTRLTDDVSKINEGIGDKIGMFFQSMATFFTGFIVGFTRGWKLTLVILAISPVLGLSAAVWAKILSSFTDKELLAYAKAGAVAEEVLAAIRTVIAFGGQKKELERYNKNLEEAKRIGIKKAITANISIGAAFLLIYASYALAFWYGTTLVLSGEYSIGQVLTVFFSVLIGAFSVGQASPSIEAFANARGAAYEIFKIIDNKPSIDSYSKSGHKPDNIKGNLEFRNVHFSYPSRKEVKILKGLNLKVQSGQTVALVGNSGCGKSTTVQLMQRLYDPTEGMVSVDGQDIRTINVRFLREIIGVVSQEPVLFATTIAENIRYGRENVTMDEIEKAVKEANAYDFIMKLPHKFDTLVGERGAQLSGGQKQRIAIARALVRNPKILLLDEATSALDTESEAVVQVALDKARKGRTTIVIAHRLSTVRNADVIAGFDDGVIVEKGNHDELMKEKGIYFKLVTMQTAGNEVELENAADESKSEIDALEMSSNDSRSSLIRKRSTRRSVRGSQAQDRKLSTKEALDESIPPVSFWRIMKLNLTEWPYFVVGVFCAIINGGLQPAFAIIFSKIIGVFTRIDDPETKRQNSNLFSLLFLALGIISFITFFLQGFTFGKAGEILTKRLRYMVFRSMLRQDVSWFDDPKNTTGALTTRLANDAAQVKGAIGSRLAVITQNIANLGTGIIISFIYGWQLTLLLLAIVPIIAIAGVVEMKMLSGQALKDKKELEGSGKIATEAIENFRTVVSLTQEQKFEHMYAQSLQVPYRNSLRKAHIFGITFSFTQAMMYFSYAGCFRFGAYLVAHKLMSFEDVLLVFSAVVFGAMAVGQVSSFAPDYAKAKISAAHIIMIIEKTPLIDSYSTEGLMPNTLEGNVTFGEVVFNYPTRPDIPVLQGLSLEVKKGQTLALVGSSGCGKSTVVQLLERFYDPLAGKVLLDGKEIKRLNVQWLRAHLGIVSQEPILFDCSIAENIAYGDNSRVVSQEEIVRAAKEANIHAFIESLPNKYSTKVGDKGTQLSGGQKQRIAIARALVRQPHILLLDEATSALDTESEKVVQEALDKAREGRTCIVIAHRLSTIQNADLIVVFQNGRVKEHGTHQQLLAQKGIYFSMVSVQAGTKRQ
row,Compound,Ratio
1,C=C1CC[C@@H]2[C@](C)(COC(C)=O)[C@H](OC(C)=O)CC[C@@]2(C)[C@@H]1C[C@@H](NNC(=O)c1ccc(C(F)(F)F)cc1)C1=CCOC1=O,1.63
2,C=C1CC[C@@H]2[C@](C)(COC(C)=O)[C@H](OC(C)=O)CC[C@@]2(C)[C@@H]1C[C@H](NNC(=O)c1cccs1)C1=CCOC1=O,0.54
3,C=C1CC[C@@H]2[C@](C)(COC(C)=O)[C@H](OC(C)=O)CC[C@@]2(C)[C@@H]1C[C@H](NNC(=O)c1ccc(C(F)(F)F)cc1)C1=CCOC1=O,0.37

# Tested on: L5178Y
# Assay: Reversal of multidrug resistance in multidrug resistant mouse L5178Y cells transfected with human ABCB1 assessed as reduction in cell viability incubated for 72 hrs by MTT assay
# Format: functional, cell-based
# Settings: not given
# In short: (§2)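 Parental L5178Y or human ABCB1-transfected L5178Y MDR subline kept under 60 ng mL−1 colchicine selection; McCoy's 5A, 10% heat-inactivated horse serum, 37 °C. 6 × 10^3 cells/well exposed to 2-fold serial dilutions from 100 μM for 72 h. MTT 4 h, SDS overnight, OD 540/630 nm. Triplicate; IC50 from curve fitting, mean ± SD.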
row,Compound,IC50 [µM]
1,C=C1CC[C@@H]2[C@](C)(COC(C)=O)[C@H](OC(C)=O)CC[C@@]2(C)[C@@H]1C[C@@H](NNC(=O)c1ccc(C(F)(F)F)cc1)C1=CCOC1=O,15.3
2,C=C1CC[C@@H]2[C@](C)(COC(C)=O)[C@H](OC(C)=O)CC[C@@]2(C)[C@@H]1C[C@H](NNC(=O)c1cccs1)C1=CCOC1=O,15
3,C=C1CC[C@@H]2[C@](C)(COC(C)=O)[C@H](OC(C)=O)CC[C@@]2(C)[C@@H]1C[C@H](NNC(=O)c1ccc(C(F)(F)F)cc1)C1=CCOC1=O,11.8
4,C=C1CC[C@@H]2[C@](C)(COC(C)=O)[C@H](OC(C)=O)CC[C@@]2(C)[C@@H]1C[C@H](NNC(=S)N(C)C)C1=CCOC1=O,40.9
5,C=C1CC[C@@H]2[C@](C)(COC(C)=O)[C@H](OC(C)=O)CC[C@@]2(C)[C@@H]1C[C@H](NNC(=S)Nc1ccc([N+](=O)[O-])cc1)C1=CCOC1=O,54.8
6,C=C1CC[C@@H]2[C@](C)(COC(C)=O)[C@H](OC(C)=O)CC[C@@]2(C)[C@@H]1C/C=C1/C(=O)OC[C@H]1OC(C)=O,19.2
7,C=C1CC[C@@H]2[C@](C)(COC(C)=O)[C@H](OC(C)=O)CC[C@@]2(C)[C@@H]1C[C@H](NNC(=S)Nc1ccccc1C)C1=CCOC1=O,81

# Tested on: L5178Y
# Assay: Synergistic antiproliferative activity against multidrug resistant mouse L5178Y cells transfected with human ABCB1 assessed as combination index incubated for 72 hrs in presence of doxorubicin by MTT assay
# Format: functional
# Settings: not given
# In short: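 Checkerboard in MDR cells, 6 × 10^3 cells/well. Doxorubicin in serial dilutions from 8.6 μM, crossed with modifier dilutions whose start level was set from its IC50. 72 h at 37 °C under CO2, growth read by MTT. Curves fitted by the median-effect equation; CI reported at 50% inhibition, mean ± SD.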
row,Compound,CI
1,C=C1CC[C@@H]2[C@](C)(COC(C)=O)[C@H](OC(C)=O)CC[C@@]2(C)[C@@H]1C[C@@H](NNC(=O)c1ccc(C(F)(F)F)cc1)C1=CCOC1=O,<1
2,C=C1CC[C@@H]2[C@](C)(COC(C)=O)[C@H](OC(C)=O)CC[C@@]2(C)[C@@H]1C[C@H](NNC(=O)c1cccs1)C1=CCOC1=O,<1
3,C=C1CC[C@@H]2[C@](C)(COC(C)=O)[C@H](OC(C)=O)CC[C@@]2(C)[C@@H]1C[C@H](NNC(=O)c1ccc(C(F)(F)F)cc1)C1=CCOC1=O,<1

# Biological target: T1, ATP-dependent translocase ABCB1
# Assay: Modulation of human P-gp transfected in mouse L5178Y cells assessed as change in Rhodamine-123 efflux by measuring fluorescence activity ratio at 2 uM pretreated for 10 mins followed by Rhodamine-123 challenge for 20 mins by flow cytometry relative to parental mouse L5178Y cells
# Format: cell-based
# Settings: 0.5 h, time 30 min
# In short: as §1
row,Compound,Ratio
1,C=C1CC[C@@H]2[C@](C)(COC(C)=O)[C@H](OC(C)=O)CC[C@@]2(C)[C@@H]1C[C@@H](NNC(=O)c1ccc(C(F)(F)F)cc1)C1=CCOC1=O,5.19
2,C=C1CC[C@@H]2[C@](C)(COC(C)=O)[C@H](OC(C)=O)CC[C@@]2(C)[C@@H]1C[C@H](NNC(=O)c1cccs1)C1=CCOC1=O,1.89
3,C=C1CC[C@@H]2[C@](C)(COC(C)=O)[C@H](OC(C)=O)CC[C@@]2(C)[C@@H]1C[C@H](NNC(=O)c1ccc(C(F)(F)F)cc1)C1=CCOC1=O,2.27
4,C=C1CC[C@@H]2[C@](C)(COC(C)=O)[C@H](OC(C)=O)CC[C@@]2(C)[C@@H]1C[C@H](NNC(=S)N(C)C)C1=CCOC1=O,58.18
5,C=C1CC[C@@H]2[C@](C)(COC(C)=O)[C@H](OC(C)=O)CC[C@@]2(C)[C@@H]1C[C@H](NNC(=S)Nc1ccc([N+](=O)[O-])cc1)C1=CCOC1=O,27.27
6,C=C1CC[C@@H]2[C@](C)(COC(C)=O)[C@H](OC(C)=O)CC[C@@]2(C)[C@@H]1C/C=C1/C(=O)OC[C@H]1OC(C)=O,1.95
7,C=C1CC[C@@H]2[C@](C)(COC(C)=O)[C@H](OC(C)=O)CC[C@@]2(C)[C@@H]1C[C@H](NNC(=S)Nc1ccccc1C)C1=CCOC1=O,1.06

# Biological target: T1, ATP-dependent translocase ABCB1
# Assay: Modulation of human P-gp transfected in mouse L5178Y cells assessed as change in Rhodamine-123 efflux by measuring fluorescence activity ratio at 20 uM pretreated for 10 mins followed by Rhodamine-123 challenge for 20 mins by flow cytometry relative to parental mouse L5178Y cells
# Format: cell-based
# Settings: 0.5 h, time 30 min
row,Compound,Ratio
1,C=C1CC[C@@H]2[C@](C)(COC(C)=O)[C@H](OC(C)=O)CC[C@@]2(C)[C@@H]1C[C@H](NNC(=S)N(C)C)C1=CCOC1=O,61.3
2,C=C1CC[C@@H]2[C@](C)(COC(C)=O)[C@H](OC(C)=O)CC[C@@]2(C)[C@@H]1C[C@H](NNC(=S)Nc1ccc([N+](=O)[O-])cc1)C1=CCOC1=O,51.95
3,C=C1CC[C@@H]2[C@](C)(COC(C)=O)[C@H](OC(C)=O)CC[C@@]2(C)[C@@H]1C/C=C1/C(=O)OC[C@H]1OC(C)=O,38.65
4,C=C1CC[C@@H]2[C@](C)(COC(C)=O)[C@H](OC(C)=O)CC[C@@]2(C)[C@@H]1C[C@H](NNC(=S)Nc1ccccc1C)C1=CCOC1=O,37.12

# Tested on: L5178Y
# Assay: Antiproliferative activity against mouse L5178Y cells assessed as reduction in cell viability incubated for 72 hrs by MTT assay
# Format: functional, cell-based
# Settings: not given
# In short: as §2
row,Compound,IC50 [µM]
1,C=C1CC[C@@H]2[C@](C)(COC(C)=O)[C@H](OC(C)=O)CC[C@@]2(C)[C@@H]1C[C@@H](NNC(=O)c1ccc(C(F)(F)F)cc1)C1=CCOC1=O,14.2
2,C=C1CC[C@@H]2[C@](C)(COC(C)=O)[C@H](OC(C)=O)CC[C@@]2(C)[C@@H]1C[C@H](NNC(=O)c1cccs1)C1=CCOC1=O,15.5
3,C=C1CC[C@@H]2[C@](C)(COC(C)=O)[C@H](OC(C)=O)CC[C@@]2(C)[C@@H]1C[C@H](NNC(=O)c1ccc(C(F)(F)F)cc1)C1=CCOC1=O,6.74
4,C=C1CC[C@@H]2[C@](C)(COC(C)=O)[C@H](OC(C)=O)CC[C@@]2(C)[C@@H]1C[C@H](NNC(=S)N(C)C)C1=CCOC1=O,29.1
5,C=C1CC[C@@H]2[C@](C)(COC(C)=O)[C@H](OC(C)=O)CC[C@@]2(C)[C@@H]1C[C@H](NNC(=S)Nc1ccc([N+](=O)[O-])cc1)C1=CCOC1=O,16.1
6,C=C1CC[C@@H]2[C@](C)(COC(C)=O)[C@H](OC(C)=O)CC[C@@]2(C)[C@@H]1C/C=C1/C(=O)OC[C@H]1OC(C)=O,13.3
7,C=C1CC[C@@H]2[C@](C)(COC(C)=O)[C@H](OC(C)=O)CC[C@@]2(C)[C@@H]1C[C@H](NNC(=S)Nc1ccccc1C)C1=CCOC1=O,56.9
